Source: PubChem BioAssay (several laboratories)
Only some compounds are listed: those with a hit (about 3% of all), similar ones and a draw of the others.
SR-BI HDL uptake = blocks mouse SR-BI lipid uptake from DiI-HDL; Q61009; ldlA[mSR-BI] CHO cells, DiI-HDL uptake fluorescence, 3 h; inhibition, % at 12.5 µM; hit rate 0.96% among 320,000; AID 488896;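 active means mean replicate inhibition of at least 70% and a set share of replicates each scoring 70 or more; inconclusive means meets just one of the two criteria; inactive means fails both criteria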
SR-BI uptake up = activators of SR-BI mediated HDL lipid uptake; AID 504775; hit rate 0.096% among 320,000; activation, % at 12.5 µM; CHO ldlA[mSR-BI] cells, DiI-HDL uptake fluorescence, 3 h; 100 = double the neutral-control signal;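 active means mean replicate activation of at least 60% and every replicate at or above 60%; inconclusive means mean or all-replicate condition met, but not both; inactive means mean below 60% and not all replicates reaching 60%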
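Assay system: CHO ldlA[mSR-BI] cells, LDL receptor-null, SR-BI overexpressing; medium: Ham's F12 with 0.5% BSA, HEPES 25 mM, pH 7.4; also added: DiI-HDL 10 µg/mL; timing: 3 h uptake period with compound, 37 °C; signal: DiI fluorescence, bottom read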
ANO1 block = blocks the mouse calcium-activated chloride channel TMEM16A; Q8BHY3; HEK293 TMEM16A/YFP iodide influx fluorescence, ionomycin; normalized B-score (activity score, 25-100; higher = stronger inhibition) at 10 µM; hit rate 1.2% among 310,000; AID 588511;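 active means ratio plate-corrected score three or more library SD toward inhibition, starting fluorescence score within five deviations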;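 further: score derived from kinetic fluorescence span divided by baseline fluorescence per well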
TMEM16A act = activators or potentiators of mouse TMEM16A chloride channel; HEK293 TMEM16A/YFP-H148Q/I152L, iodide quench fluorescence; hits give low values; hit rate 0.3% among 340,000; AID 623877; B-score at 10 µM;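 active means fluorescence-ratio B-score plate-corrected deviation score at least 3 library SD below zero, with starting fluorescence score within 5 deviations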;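 further: channel opened by trigger with iodide after compound preincubation; score built on the fluorescence ratio of max minus min over baseline; more negative score means more quench and so TMEM16A activation or potentiation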
DNA FID counter = fluorescent intercalator displacement, NS3 helicase counter-screen. AID 1845. DNA fluorescent intercalator displacement, fluorescence. hit rate 0.17% among 290,000. inhibition, % at 7.9 µM; in the data active means inhibition above about 37%;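 further: higher means more ethidium bromide displaced from hairpin DNA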
Kir21 block = blocks the mouse Kir2.1 inward-rectifier potassium channel; HEK293-Kir2.1, FluxOR thallium flux fluorescence; hits give low values; B-score at 10 µM; hit rate 0.85% among 310,000;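 active means fluorescence ratio B-score at or below minus 3 SD of library scores, with starting-brightness B-score within 2 SD, cut at about -4.2 in these data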;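 further: channel flux triggered by added potassium and thallium sulfate stimulus; B-score of peak minus minimum fluorescence over baseline after thallium stimulus; more negative B-score means stronger Kir2.1 block with less thallium influx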
Target sequence (P35561 whole entry, looked up): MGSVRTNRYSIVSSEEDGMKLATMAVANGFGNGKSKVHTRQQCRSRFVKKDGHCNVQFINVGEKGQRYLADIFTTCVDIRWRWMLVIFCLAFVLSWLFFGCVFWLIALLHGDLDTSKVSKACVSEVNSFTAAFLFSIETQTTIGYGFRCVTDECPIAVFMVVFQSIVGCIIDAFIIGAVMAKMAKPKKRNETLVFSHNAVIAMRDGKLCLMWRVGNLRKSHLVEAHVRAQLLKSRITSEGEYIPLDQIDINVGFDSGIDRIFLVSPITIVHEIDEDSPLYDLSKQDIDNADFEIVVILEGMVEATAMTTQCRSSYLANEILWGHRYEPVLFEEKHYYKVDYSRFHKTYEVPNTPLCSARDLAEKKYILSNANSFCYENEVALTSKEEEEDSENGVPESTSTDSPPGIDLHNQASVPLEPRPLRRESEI
DiI quencher = DiI fluorescence quenching in cell-free counter-screen; shares compounds with SR-BI HDL uptake; cell-free DiI-HDL fluorescence quenching, 30 min; AC50, µM (series often up to 35 µM); hit rate 20% among 470;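 active means quenching, a falling signal, with AC50 below a set limit tied to the top valid dose, actives reach about 32 µM in these data; inconclusive means no clear call, values can overlap the other calls; inactive means rising signal, and the rest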
Hits are given with their value; n = inactive; u = inconclusive; x = no result given.

SMILES	SR-BI HDL uptake	SR-BI uptake up	ANO1 block	TMEM16A act	DNA FID counter	Kir21 block	DiI quencher
Cc1ccc(C)c(NC(=O)C(CC(=O)O)C2CCCO2)c1 (stereo unspecified)	77	n	n	n	n	n	n
COc1ccc(OCC(O)Cn2c(Nc3cccc(C)c3)nc3c2c(=O)n(C)c(=O)n3C)cc1 (stereo unspecified)	77	n	n	n	n	n	n
CCOC(=O)c1ccc(NC(=O)c2cc(S(=O)(=O)N3CCOCC3)cn2C)cc1	n	n	n	n	n	n	x
CC(=O)Oc1ccc(C(=O)Cc2ccc3ccccc3n2)c(O)c1C	u	n	n	n	n	n	n
CCN(CC)S(=O)(=O)c1cccc(NC(=O)/C=C/c2cccc([N+](=O)[O-])c2)c1	n	n	n	n	n	n	x
CN(C)Cc1ccccc1Sc1ccccc1Br	n	n	n	n	n	n	x
COc1ccc(-c2cc(C(F)(F)F)nc(SCCC(=O)N3CCN4CCCC4C3)n2)cc1 (stereo unspecified)	u	n	n	n	n	n	n
O=[N+]([O-])c1ccc(S(=O)(=O)NCC(c2cccnc2)N2CCc3ccccc32)cc1 (stereo unspecified)	n	n	n	n	x	n	x
Cc1ccc(OC(=O)c2ccc3nc(C)sc3c2)cc1	x	x	n	x	n	n	x
O=C(CN1CCOCC1)Nc1nc(-c2ccc3c(c2)CCN3S(=O)(=O)c2ccccc2)cs1	n	n	n	n	n	n	n
COc1ccc(OC)c(NC(=O)CCC(=O)N(Cc2ccc(OC)c(OC)c2)c2nccs2)c1	u	n	n	n	n	n	n
O=[N+]([O-])c1ccc2c(c1)C(=NO)c1cc(Cl)c(Cl)cc1-2	n	n	x	n	x	x	x
COc1cccc(C2=CC(c3cccc(OC)c3OC)n3nnnc3N2)c1 (stereo unspecified)	n	n	n	n	n	n	x
CCC1CN(C(=O)N2CCC(C(=O)NCc3ccccc3OC)CC2)c2cc(C)ccc2O1 (stereo unspecified)	81	n	n	n	n	n	n
Cc1sc(NC(=O)CN2CCOCC2)nc1-c1ccc2c(c1)CCN2S(=O)(=O)c1ccccc1	u	n	25	n	n	n	n
Cn1c(CNC(=O)c2ccccc2)nnc1SCC(=O)Nc1nccs1	n	n	n	n	n	n	x
CCNC(=O)c1c(NC(=O)c2cc(-c3cc(C)cc(C)c3O)n[nH]2)sc2c1CCCC2	u	n	x	n	x	x	n
O=C(CSc1cn(CCNC(=O)c2cccs2)c2ccccc12)NCC1CCCO1 (stereo unspecified)	n	n	n	n	n	n	n
COc1ccc(CNS(=O)(=O)CCNCCc2ccccc2)cc1	n	n	x	x	x	x	x
CC(c1ccccc1)C1C(C#N)=C(N)SC(N)=C1C#N (stereo unspecified)	n	n	n	n	n	n	x
CCn1nc(C)c(CN2CCc3c([nH]c4ccccc34)C2c2ccc(F)c(OC)c2)c1C (stereo unspecified)	82	n	n	n	n	n	n
CCOC(=O)c1c(NC(=O)c2ccccc2C)sc2c1CC(C)(C)OC2	x	x	n	n	n	n	x
O=S(=O)(c1ccc2ccccc2c1)N1CCN(CCO)CC1	n	n	n	n	n	n	x
CCc1cc(CNC(=O)C2CCC(=O)N(CCc3cccc(F)c3)C2)on1 (stereo unspecified)	n	n	x	n	n	n	n
CN(C)c1ccc(C2N3CC4(C)CN2CC(C)(C3)C4O)cc1 (stereo unspecified)	n	n	n	n	n	n	x
SMILES	SR-BI HDL uptake	SR-BI uptake up	ANO1 block	TMEM16A act	DNA FID counter	Kir21 block	DiI quencher
CC(=O)c1c(C(C)=O)c(C)n(-c2ccc(C)c(NC(=O)c3ccccc3Cl)c2)c1C	79	n	n	n	n	n	n
COc1ccc(C=NNC(=O)CCCC(=O)NN=Cc2ccc(OC)c(OC)c2)cc1OC	n	n	x	n	x	x	x
COCCNC(=O)c1ccc(CS(=O)(=O)c2cccc(C(F)(F)F)c2)o1	75	n	n	n	n	n	n
O=C(c1ccccc1Br)N1CCc2c([nH]c3ccccc23)C1	n	n	n	n	n	n	x
CCCCn1c(N)c(N(CCOC)C(=O)COC(=O)COc2ccc(CC)cc2)c(=O)[nH]c1=O	n	n	n	n	x	n	x
COc1ccc(CCNC(=O)C2CCCN2S(=O)(=O)c2cccc3nsnc23)cc1OC (stereo unspecified)	n	n	n	n	n	n	x
O=C(NCN1C(=O)C2C3C=CC(C3)C2C1=O)OC1CCCCC1 (stereo unspecified)	83	n	n	n	n	n	n
O=C(NC1CCCCC1)C(c1ccc(O)c(O)c1)N(C(=O)Cn1nnc2ccccc21)c1cccc(O)c1 (stereo unspecified)	n	n	n	n	n	n	x
O=C(NCCn1cc(SCC(=O)N2CCOCC2)c2ccccc21)c1c(F)cccc1F	n	n	n	n	n	n	n
CCN(CC)S(=O)(=O)c1cc(C(=O)Nc2cccnc2)ccc1Cl	n	n	n	n	n	n	x
CC(C)OC(=O)c1cccc(C(=O)Nc2cccc(NC(=O)c3cccc(C(=O)OC(C)C)n3)n2)n1	72	n	n	n	n	n	n
CCc1nn(CCCC(=O)NCc2ccccc2Br)c(=O)c2cc3occc3n12	n	n	n	n	n	n	x
O=C(O)CC(c1ccc(Cl)cc1)N1Cc2ccccc2C1=O (stereo unspecified)	n	n	n	n	n	n	x
CCN(CC)C(=O)c1cccc(NC(=O)c2cc(C3CC3)nc3c2cnn3C(C)C)c1	78	n	x	n	x	x	n
O=C(CN1C(=O)NC2(CCCC2)C1=O)Nc1ccc(F)c(Cl)c1	x	x	n	n	n	n	x
CN(Cc1cc(Cl)cc(Cl)c1O)Cc1c(O)ccc2ccccc12	103	n	x	n	x	x	1.9µM
CCCCCCCCOC(=O)CCc1c(C)[nH]c(=S)[nH]c1=O	80	n	n	n	n	n	n
C[C@@H]1COC(=O)[C@H](NC(=O)OCC2c3ccccc3-c3ccccc32)C/C=C\C[C@@H](CC(=O)N[C@H](CO)Cc2ccccc2)C(=O)N1	81	n	x	n	x	x	n
COc1ccc(S(=O)(=O)N2CCCCCC2)cc1C(=O)N(C)Cc1c(F)cccc1Cl	n	n	x	n	x	x	x
